Test results taken from ChEMBL document CHEMBL1144727, “Fragment based design of new H4 receptor-ligands with anti-inflammatory properties in vivo” (J Med Chem, 2008).
The source made the active and inactive calls. The rule behind the calls is not given here.

Columns and labels:
Histamine H4 receptor = Histamine H4 receptor (Homo sapiens, UniProt Q9H3N8); experiment: Displacement of [3H]histamine from human histamine H4 receptor expressed in HEK293T cells; type: cell-based, HEK-293T
Histamine H1 receptor [1] = molecular target: T1, Histamine H1 receptor (Homo sapiens, UniProt P35367); experiment: Displacement of [3H]mepyramine from human histamine H1 receptor expressed in NIH3T3 cells at 10 uM; type: cell-based
T1 sequence (P35367 whole entry): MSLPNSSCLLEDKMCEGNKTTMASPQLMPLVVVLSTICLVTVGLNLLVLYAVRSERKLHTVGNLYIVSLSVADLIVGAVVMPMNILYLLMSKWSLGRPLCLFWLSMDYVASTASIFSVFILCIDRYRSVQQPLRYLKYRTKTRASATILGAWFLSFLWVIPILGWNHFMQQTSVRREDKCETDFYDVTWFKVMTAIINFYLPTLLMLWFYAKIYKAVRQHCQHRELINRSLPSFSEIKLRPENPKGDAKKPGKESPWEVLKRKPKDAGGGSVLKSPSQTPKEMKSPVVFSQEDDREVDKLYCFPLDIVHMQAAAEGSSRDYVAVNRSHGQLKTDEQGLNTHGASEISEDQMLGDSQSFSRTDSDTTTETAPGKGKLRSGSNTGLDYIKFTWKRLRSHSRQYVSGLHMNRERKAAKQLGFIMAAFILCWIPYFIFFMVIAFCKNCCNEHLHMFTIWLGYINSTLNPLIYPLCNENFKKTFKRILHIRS
Procedure, shortened: (§1)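 Single-point radioligand displacement at the human receptor, performed externally, with ligand at 10 μM. Reported as % inhibition of radioligand binding, measured in duplicate.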

Rattus norvegicus [2] = experiment: Antiinflammatory activity in Wistar rat assessed as inhibition of carrageenan-induced paw edema at 10 mg/kg, sc after 6 hrs; type: functional, organism-based; parameters: dose 10 mg/kg
Procedure, shortened: (§2)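 Male Wistar rats (180–200 g), fasted; paw inflammation induced by subplantar injection of 0.1 mL 1% carrageenan in carboxymethylcellulose into left hind paw. Compound or vehicle (DMSO solution, freshly prepared) given s.c. at 0.1 mL per 100 g immediately before carrageenan. Paw volume by plethysmometer before injection and at 2, 4, 6 h; edema as % increase over preinjection value (=100). n = 6 per group.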

Rattus norvegicus [3] = experiment: Antiinflammatory activity in Wistar rat assessed as inhibition of carrageenan-induced paw edema at 10 mg/kg, sc after 2 hrs; type: functional, organism-based; parameters: dose 10 mg/kg; procedure, shortened: as §2
[4] = molecular target: Histamine H2 receptor (Homo sapiens) (UniProt P25021); experiment: Displacement of [3H]aminopotentidine from human histamine H2 receptor expressed in COS7 cells at 10 uM; type: cell-based; details: COS-7; procedure, shortened: as §1
Histamine H2 receptor (Homo sapiens), sequence (P25021 whole entry): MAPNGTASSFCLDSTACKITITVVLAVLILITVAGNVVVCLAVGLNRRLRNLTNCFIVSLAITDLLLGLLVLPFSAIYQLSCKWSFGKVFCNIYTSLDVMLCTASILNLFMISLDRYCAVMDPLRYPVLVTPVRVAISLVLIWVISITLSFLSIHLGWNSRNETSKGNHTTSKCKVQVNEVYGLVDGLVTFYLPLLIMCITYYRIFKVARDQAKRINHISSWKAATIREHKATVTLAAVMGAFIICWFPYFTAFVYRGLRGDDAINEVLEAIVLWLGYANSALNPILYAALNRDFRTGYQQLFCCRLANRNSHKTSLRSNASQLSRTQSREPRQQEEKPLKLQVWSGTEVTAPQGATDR

[5] = molecular target: Histamine H3 receptor (Homo sapiens) (UniProt Q9Y5N1); experiment: Displacement of [3H]Nalpha-methyl-histamine from human histamine H3 receptor expressed in […] cells at 10 uM; type: cell-based; details: SK-N-MC; procedure, shortened: as §1
Histamine H3 receptor (Homo sapiens), sequence (Q9Y5N1 whole entry): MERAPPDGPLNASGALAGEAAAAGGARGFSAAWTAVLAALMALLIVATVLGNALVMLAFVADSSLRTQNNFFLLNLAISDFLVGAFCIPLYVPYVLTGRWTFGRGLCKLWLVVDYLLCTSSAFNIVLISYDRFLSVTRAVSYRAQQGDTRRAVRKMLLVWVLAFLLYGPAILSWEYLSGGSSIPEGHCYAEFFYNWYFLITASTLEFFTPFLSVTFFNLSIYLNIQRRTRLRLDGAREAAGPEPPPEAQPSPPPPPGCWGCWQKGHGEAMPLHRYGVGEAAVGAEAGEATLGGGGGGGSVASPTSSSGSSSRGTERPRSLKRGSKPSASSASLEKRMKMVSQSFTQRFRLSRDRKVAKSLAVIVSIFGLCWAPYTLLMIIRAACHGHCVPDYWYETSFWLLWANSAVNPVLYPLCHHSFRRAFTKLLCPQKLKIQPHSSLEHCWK

Rattus norvegicus [6] = experiment: Antiinflammatory activity in Wistar rat assessed as inhibition of carrageenan-induced paw edema at 30 mg/kg, sc after 2 hr; type: functional, organism-based; parameters: dose 30 mg/kg; procedure, shortened: as §2
Histamine H1 receptor [7] = molecular target: T1, Histamine H1 receptor; experiment: Displacement of [3H]mepyramine from human histamine H1 receptor expressed in NIH3T3 cells; type: cell-based

Histamine H4 receptor, sequence (Q9H3N8 whole entry): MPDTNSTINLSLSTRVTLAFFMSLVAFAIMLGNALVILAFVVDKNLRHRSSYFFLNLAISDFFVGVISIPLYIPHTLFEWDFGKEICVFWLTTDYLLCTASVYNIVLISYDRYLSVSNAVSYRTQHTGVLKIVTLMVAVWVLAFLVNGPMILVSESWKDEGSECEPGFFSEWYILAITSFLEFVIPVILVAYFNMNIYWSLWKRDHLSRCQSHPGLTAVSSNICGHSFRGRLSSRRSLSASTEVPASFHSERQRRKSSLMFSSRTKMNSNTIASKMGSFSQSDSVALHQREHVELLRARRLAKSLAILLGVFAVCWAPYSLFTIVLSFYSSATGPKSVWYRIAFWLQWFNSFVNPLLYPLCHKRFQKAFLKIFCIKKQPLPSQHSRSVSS

Compound	Ki (Histamine H4 receptor) [nM]	also measured
CCN1CCN(c2nc3ccccc3nc2Cc2ccccc2)CC1	2690	
CN1CCN(c2nc3ccccc3nc2OCc2cccc(Cl)c2)CC1	269	
CN1CCN(c2nc3cc(Cl)c(Cl)cc3[nH]c2=O)CC1	5.62	inhibition (Histamine H1 receptor [1]): 7%; Activity (Rattus norvegicus [2]): Active; Activity (Rattus norvegicus [3]): Active; inhibition [4]: 42%; inhibition [5]: 64%
CN1CCN(c2nc3ccccc3nc2Oc2ccc(Cl)c(Cl)c2)CC1	1700	
CN1CCN(c2nc3ccccc3nc2Oc2ccccc2)CC1	324	
CN1CCN(c2cnc3cc(Cl)ccc3n2)CC1	91.2	
Cc1nc2ccccc2nc1N1CCN(C)CC1	200	
CN1CCN(c2cnc3ccccc3n2)CC1	891	
Cc1cccc(Oc2nc3ccccc3nc2N2CCN(C)CC2)c1	575	
CN1CCN(c2nc3ccccc3nc2OCc2ccccn2)CC1	468	
CN1CCN(c2ccc3ccccc3n2)CC1	6920	
CN1CCN(c2nc3ccccc3[nH]c2=O)CC1	61.7	
CCOc1nc2ccccc2nc1N1CCN(C)CC1	229	
CN1CCN(c2nc3ccccc3nc2Cc2ccccc2)CC1	39.8	inhibition (Histamine H1 receptor [1]): 86%; Activity (Rattus norvegicus [6]): Active; inhibition [4]: 62%; inhibition [5]: 26%; Ki (Histamine H1 receptor [7]): 741 nM
CN1CCN(c2nc3ccccc3nc2OCCCCc2ccccc2)CC1	2950	
CN1CCN(c2nc3ccccc3nc2Oc2cccnc2)CC1	1290	
CN1CCN(c2nc3cc(Cl)c(Cl)cc3nc2Oc2ccccc2)CC1	1170	
CN(C)CCCOc1nc2ccccc2nc1N1CCN(C)CC1	3980	
CN1CCN(c2nc3cc(Cl)ccc3[nH]c2=O)CC1	11.7	
CN1CCN(c2nc3ccccc3nc2-c2ccccc2)CC1	10200	
CN1CCN(c2nc3ccccc3nc2Sc2ccccc2)CC1	363	
CC(C)COc1nc2ccccc2nc1N1CCN(C)CC1	5750	
CN1CCN(c2nccc3ccccc23)CC1	20400	

Compound	Ki (Histamine H4 receptor) [nM]	also measured
CN1CCN(c2nc3ccccc3nc2C(F)(F)F)CC1	2510	
CN1CCN(c2nc3ccccc3nc2NCc2ccccc2)CC1	7410	
COc1ccc(Oc2nc3ccccc3nc2N2CCN(C)CC2)cc1	2340	
CN1CCN(c2nc3cc(Cl)c(Cl)cc3nc2CCc2ccccc2)CC1	3980	
CN1CCN(c2nc3ccccc3nc2OCc2ccccc2)CC1	295	
CN1CCN(c2nc3ccccc3nc2Oc2ccc(F)cc2)CC1	1580	
CN1CCN(c2nc3ccccc3nc2OCc2cccnc2)CC1	2950	
CN1CCN(c2nc3ccccc3nc2Oc2ccc(Cl)cc2)CC1	2340	
CN1CCN(c2nc3ccccc3nc2Cl)CC1	229	
COc1nc2cc(Cl)c(Cl)cc2nc1N1CCN(C)CC1	57.5	
COc1nc2cc(Cl)ccc2nc1N1CCN(C)CC1	26.3	
COc1ccc(COc2nc3ccccc3nc2N2CCN(C)CC2)cc1	708	
Cc1ccc(Oc2nc3ccccc3nc2N2CCN(C)CC2)cc1	2190	
CN1CCN(c2nc3ccccc3nc2Oc2cccc(N(C)C)c2)CC1	1550	
CN1CCCN(c2nc3cc(Cl)ccc3[nH]c2=O)CC1	977	
CN1CCN(c2nc3ccccc3nc2OCc2ccncc2)CC1	4370	
Cc1nc2cc(Cl)c(Cl)cc2nc1N1CCN(C)CC1	63.1	
CN1CCN(c2ccc3cc(Cl)ccc3n2)CC1	589	
CN1CCN(c2nc3ccccc3nc2OCc2ccc(Cl)cc2)CC1	2290	
COc1nc2ccccc2nc1N1CCN(C)CC1	339	
Cc1ccc(COc2nc3ccccc3nc2N2CCN(C)CC2)cc1	1380	
CN1CCN(c2nc3ccccc3nc2OCCc2ccccc2)CC1	479	
CN1CCN(c2nc3ccccc3nc2OC2CCCCC2)CC1	13200	
